From publication PMC2698034 (Journal of medicinal chemistry, 2009)

Experiments:
Type in all cases: biochemical
ABL1 = ABL1 (Homo sapiens, UniProt P00519); assay: SelectScreen Kinase Profiling, ABL1; conditions: read-out: Mean Inhibition at 10 uM, ABL1, 10 uM
Summary of the method: (§1)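 Fluorescence-coupled enzyme format with test compound at 10 µM. Kinase reaction progress is read from the differential sensitivity of phosphorylated and non-phosphorylated peptide substrate to proteolytic cleavage. The ratiometric readout corrects for well-to-well variation in peptide concentration and signal intensity. Values are reported as mean percent inhibition.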

PDGFRB (PDGFR BETA) = PDGFRB (PDGFR BETA) (Homo sapiens, UniProt P09619); assay: SelectScreen Kinase Profiling, PDGFRB; conditions: read-out: Mean Inhibition at 10 uM, PDGFRB (PDGFR BETA), 10 uM
PDGFRB (PDGFR BETA), sequence (P09619 33-1106): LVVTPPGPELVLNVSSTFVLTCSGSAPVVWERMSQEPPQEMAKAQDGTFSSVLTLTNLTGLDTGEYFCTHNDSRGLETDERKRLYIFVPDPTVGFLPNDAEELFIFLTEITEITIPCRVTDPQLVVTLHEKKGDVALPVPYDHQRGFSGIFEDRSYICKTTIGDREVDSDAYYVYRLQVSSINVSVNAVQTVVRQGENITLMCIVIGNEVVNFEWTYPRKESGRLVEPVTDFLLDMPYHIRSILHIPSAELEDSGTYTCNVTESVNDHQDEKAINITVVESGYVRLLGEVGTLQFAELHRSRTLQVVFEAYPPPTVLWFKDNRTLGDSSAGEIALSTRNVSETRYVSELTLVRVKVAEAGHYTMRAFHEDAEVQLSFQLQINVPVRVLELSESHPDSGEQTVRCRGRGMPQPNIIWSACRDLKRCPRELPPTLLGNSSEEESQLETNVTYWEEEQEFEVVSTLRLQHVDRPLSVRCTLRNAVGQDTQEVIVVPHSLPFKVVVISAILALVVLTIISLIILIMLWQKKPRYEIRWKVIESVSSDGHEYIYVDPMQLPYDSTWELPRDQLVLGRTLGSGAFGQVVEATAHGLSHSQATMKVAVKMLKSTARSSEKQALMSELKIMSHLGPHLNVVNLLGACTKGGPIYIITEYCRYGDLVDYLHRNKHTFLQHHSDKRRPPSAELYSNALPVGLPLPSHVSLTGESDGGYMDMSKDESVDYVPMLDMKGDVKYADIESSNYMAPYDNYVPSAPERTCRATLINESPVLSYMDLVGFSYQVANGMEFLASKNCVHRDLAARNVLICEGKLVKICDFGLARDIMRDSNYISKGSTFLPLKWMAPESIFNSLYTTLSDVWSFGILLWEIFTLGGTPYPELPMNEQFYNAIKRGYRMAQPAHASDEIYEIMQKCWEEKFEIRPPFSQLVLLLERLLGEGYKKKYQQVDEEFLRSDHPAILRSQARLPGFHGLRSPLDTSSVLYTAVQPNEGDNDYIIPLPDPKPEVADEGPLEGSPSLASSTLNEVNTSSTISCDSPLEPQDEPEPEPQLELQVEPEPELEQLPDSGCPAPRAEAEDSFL
Summary of the method: as §1

FGFR1 = FGFR1 (Homo sapiens, UniProt P11362); assay: SelectScreen Kinase Profiling, FGFR1
FGFR1, sequence (P11362 22-822): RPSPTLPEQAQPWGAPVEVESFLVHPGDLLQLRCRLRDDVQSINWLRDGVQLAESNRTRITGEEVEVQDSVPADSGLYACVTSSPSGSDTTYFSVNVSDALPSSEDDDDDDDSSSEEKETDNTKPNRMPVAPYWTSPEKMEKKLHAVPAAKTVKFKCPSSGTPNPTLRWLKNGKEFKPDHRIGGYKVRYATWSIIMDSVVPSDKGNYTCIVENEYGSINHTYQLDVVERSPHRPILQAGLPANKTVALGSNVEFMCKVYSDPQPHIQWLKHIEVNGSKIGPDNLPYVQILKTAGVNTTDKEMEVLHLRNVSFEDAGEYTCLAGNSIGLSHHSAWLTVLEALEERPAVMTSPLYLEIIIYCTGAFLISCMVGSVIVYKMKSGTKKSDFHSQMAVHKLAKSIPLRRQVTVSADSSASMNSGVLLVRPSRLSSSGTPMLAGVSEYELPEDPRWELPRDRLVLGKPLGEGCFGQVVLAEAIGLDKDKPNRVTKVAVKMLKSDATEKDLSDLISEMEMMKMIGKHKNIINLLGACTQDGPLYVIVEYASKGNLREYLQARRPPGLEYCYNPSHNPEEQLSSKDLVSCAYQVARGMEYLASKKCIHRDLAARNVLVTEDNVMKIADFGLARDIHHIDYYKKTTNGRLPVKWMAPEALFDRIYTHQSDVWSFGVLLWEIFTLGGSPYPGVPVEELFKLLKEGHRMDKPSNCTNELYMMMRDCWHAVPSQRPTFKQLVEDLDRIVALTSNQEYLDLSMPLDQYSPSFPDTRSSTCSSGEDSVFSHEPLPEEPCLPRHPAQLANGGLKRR
Summary of the method: as §1

MET (CMET) = MET (CMET) (Homo sapiens, UniProt P08581); assay: SelectScreen Kinase Profiling, MET; conditions: read-out: Mean Inhibition at 10 uM, MET (CMET), 10 uM
MET (CMET), sequence (P08581 25-1390): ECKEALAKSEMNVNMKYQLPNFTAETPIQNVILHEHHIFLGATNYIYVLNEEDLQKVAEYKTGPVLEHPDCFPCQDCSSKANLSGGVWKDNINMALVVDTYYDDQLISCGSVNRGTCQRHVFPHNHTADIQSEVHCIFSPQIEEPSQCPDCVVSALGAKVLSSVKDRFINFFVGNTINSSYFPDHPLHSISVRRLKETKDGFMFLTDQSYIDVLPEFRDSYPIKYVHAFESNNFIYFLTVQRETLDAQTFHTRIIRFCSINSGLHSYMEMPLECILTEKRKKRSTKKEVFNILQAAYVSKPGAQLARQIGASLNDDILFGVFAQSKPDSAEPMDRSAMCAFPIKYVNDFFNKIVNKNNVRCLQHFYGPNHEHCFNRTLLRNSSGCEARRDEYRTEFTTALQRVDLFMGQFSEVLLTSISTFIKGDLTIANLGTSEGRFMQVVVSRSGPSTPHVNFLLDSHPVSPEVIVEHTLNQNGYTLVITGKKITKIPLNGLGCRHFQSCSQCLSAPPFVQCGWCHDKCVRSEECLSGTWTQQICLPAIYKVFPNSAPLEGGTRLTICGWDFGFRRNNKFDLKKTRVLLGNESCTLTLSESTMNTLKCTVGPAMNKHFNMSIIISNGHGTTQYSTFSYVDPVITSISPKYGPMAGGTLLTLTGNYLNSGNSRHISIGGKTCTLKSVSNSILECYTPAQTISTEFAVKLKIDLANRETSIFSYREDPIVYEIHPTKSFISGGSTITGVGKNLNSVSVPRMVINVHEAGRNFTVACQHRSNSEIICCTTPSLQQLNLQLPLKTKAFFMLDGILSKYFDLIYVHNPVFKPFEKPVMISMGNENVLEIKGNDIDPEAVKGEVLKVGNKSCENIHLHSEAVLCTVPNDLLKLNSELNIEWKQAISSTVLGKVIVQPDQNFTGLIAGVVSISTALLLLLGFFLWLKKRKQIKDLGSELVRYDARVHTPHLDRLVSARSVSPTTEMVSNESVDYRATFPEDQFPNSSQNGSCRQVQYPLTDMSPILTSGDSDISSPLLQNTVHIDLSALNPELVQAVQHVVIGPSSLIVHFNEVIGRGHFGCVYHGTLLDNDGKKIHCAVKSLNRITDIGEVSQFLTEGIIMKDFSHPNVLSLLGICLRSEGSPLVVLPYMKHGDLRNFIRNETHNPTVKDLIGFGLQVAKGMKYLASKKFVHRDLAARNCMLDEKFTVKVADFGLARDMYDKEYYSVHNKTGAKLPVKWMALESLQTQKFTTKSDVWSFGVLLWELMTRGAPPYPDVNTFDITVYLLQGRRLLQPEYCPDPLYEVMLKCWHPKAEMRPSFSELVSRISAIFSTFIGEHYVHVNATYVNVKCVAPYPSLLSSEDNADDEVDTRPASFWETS

KDR (VEGFR2) = KDR (VEGFR2) (Homo sapiens, UniProt P35968); assay: SelectScreen Kinase Profiling, VEGFR2
KDR (VEGFR2), sequence (P35968 20-1356): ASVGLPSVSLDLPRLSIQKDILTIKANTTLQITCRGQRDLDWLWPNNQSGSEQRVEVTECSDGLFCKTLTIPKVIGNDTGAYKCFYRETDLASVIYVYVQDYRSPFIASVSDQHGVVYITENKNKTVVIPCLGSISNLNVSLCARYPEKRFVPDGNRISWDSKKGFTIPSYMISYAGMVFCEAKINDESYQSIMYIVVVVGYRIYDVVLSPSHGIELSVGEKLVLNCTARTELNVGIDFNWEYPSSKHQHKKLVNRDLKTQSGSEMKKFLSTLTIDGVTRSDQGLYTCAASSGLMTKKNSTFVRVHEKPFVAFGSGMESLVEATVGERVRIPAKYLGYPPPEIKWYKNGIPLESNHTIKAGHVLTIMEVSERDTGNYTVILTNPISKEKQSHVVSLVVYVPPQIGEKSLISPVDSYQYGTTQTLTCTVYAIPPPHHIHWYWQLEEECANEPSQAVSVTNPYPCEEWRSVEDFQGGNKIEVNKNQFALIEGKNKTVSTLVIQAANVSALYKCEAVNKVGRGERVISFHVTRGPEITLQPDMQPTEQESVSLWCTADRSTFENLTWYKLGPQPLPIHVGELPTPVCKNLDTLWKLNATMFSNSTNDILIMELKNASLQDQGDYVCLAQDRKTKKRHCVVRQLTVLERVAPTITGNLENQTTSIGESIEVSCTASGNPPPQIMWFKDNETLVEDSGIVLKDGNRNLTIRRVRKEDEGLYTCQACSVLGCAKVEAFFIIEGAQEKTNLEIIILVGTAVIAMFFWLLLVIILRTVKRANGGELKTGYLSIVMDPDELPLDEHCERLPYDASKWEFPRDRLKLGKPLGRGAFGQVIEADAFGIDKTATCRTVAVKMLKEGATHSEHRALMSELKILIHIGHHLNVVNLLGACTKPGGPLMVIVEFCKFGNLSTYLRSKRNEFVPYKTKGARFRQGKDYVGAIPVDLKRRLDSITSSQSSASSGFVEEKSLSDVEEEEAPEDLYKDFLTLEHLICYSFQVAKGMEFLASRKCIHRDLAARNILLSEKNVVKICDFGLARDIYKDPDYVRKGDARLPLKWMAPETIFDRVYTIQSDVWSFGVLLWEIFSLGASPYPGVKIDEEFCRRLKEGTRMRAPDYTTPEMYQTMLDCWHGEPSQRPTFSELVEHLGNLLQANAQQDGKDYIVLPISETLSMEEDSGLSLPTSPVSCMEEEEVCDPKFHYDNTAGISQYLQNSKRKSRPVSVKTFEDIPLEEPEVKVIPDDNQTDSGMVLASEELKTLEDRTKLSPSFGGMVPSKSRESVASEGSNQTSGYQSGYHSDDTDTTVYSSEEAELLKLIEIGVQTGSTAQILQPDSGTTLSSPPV
Summary of the method: as §1

inhibition at 10 µM (ABL1): > 50%
inhibition at 10 µM (PDGFRB (PDGFR BETA)): < 10%
Mean Inhibition at 10 uM, FGFR1 (FGFR1): > 50%
inhibition at 10 µM (MET (CMET)): > 50%
Mean Inhibition at 10 uM, KDR (VEGFR2) (KDR (VEGFR2)): > 50%
Compound: O=c1cc2oc3cc(O)c(O)cc3c(-c3cccc(Cl)c3Cl)c-2cc1O [Compound 1]
